This is an account of results in ChEMBL document CHEMBL2429739, “Double-targeting using a TrkC ligand conjugated to dipyrrometheneboron difluoride (BODIPY) based photodynamic therapy (PDT) agent” (J Med Chem, 2013).

As a reminder, the IC50 is the concentration at which inhibition is half-maximal.

Data set [1] can be described thus: Cellular uptake in lysosome of mouse NIH/3T3 cells expressing TrkC at 1 uM after 12 hrs by confocal microscopy. It is filed as ADME, cell-based. Conditions: nih3t3, 12 h. An outline of the steps: (§1)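 NIH3T3-TrkC cells (grown in DMEM/F12 with G418 and 10% newborn calf serum) incubated with agent at 1 μM for 12 h at 37 °C, then PBS-washed. Co-stained with LysoTracker Red 500 nM for 30 min at 37 °C, or with MitoTracker Deep Red / ER-Tracker Blue-White at 100 nm for 15 min. Washed again, then live cells imaged by multiphoton confocal Z-stacks in 0.5 μm steps.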

Data set [2] in a line: Cellular uptake in mitochondria of mouse NIH/3T3 cells expressing TrkC at 1 uM after 12 hrs by confocal microscopy. It is filed as ADME. Conditions: nih3t3, 12 h. In a few lines: as §1
Data set [3] has as its system NIH3T3. Briefly: Dark cytotoxicity against mouse NIH/3T3 cells expressing TrkC assessed as cell viability by MTT assay. The format is cell-based. An outline of the steps: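 NIH3T3-TrkC cells given the same 2 h agent treatment and wash as in the light assay, but kept without illumination. Viability measured by MTT; three runs.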
(In general: Tetrazolium dyes change colour on reduction, which living cells bring about.)

Data set [4] concerns NIH3T3. Briefly: Cellular uptake in mouse NIH/3T3 cells expressing TrkC at 0.5 uM after 2 hrs by confocal microscopy. The format is ADME, cell-based. Conditions: nih3t3, 2 h. An outline of the steps: (§2)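 TrkC-transfected or wild-type NIH3T3 cells exposed to agent at 0.5 μM in supernatant for 2 h. Cells washed three times with PBS, then imaged live by confocal microscopy. Intracellular fluorescence intensity was quantified over 100 cells.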

A short description of data set [5]: Cellular uptake in endoplasmic reticulum of mouse NIH/3T3 cells expressing TrkC at 1 uM after 12 hrs by confocal microscopy. The format is ADME, cell-based. The note with it: nih3t3, 12 h. In a few lines: as §1
For data set [6], the system named is NIH3T3. In words: Cytotoxicity against wild type mouse NIH/3T3 cells assessed as cell viability after 2 hrs followed by 7.3 J/cm'2 halogen light irradiation measured after 24 hrs by MTT assay. The format is cell-based. Conditions: nih3t3, 24 h. In a few lines: (§3)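 Cells seeded overnight at about 10,000/well (NIH3T3-TrkC) or 7000/well (NIH3T3-WT, SY5Y). Agent applied at 0.02–2 μM final in protein-free PFHM-II medium (<0.001% DMSO) for 2 h. Cells washed and given fresh medium, then irradiated with >480 nm halogen light at 12.2 mW/cm2 (7.3 J/cm2, 10 min). After 24 h, MTT added for 3.5 h; OD read at 570 nm. % dead = 100 − (OD treated/OD control)×100; three runs.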

Data set [7] relates to NIH3T3. Briefly: Cytotoxicity against mouse NIH/3T3 cells expressing TrkC assessed as cell viability incubated for 2 hrs followed by 7.3 J/cm'2 halogen light irradiation measured after 24 hrs by MTT assay in presence of 20 uM of IY-IY. The format is functional, cell-based. An outline of the steps:
(§4)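 NIH3T3-TrkC cells treated for 2 h with agent (0.02–2 μM) together with a constant 20 μM IY-IY or 3.5 nM NT-3 competitor. Cells washed, then irradiated at >480 nm, 12.2 mW/cm2, 7.3 J/cm2. After 24 h, viability read by MTT (OD 570 nm) and expressed as % dead cells; three runs.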

Data set [8] concerns NIH3T3. Briefly: Cytotoxicity against mouse NIH/3T3 cells expressing TrkC assessed as cell viability incubated for 2 hrs followed by 7.3 J/cm'2 halogen light irradiation measured after 24 hrs by MTT assay. The format is functional, cell-based. Conditions: for IC50: NIH3T3, light or radiation study. In a few lines: as §3
Data set [9] can be described thus: Cytotoxicity against human SH-SY5Y cells expressing TrkC assessed as cell viability after 2 hrs followed by 7.3 J/cm'2 halogen light irradiation measured after 24 hrs by MTT assay. The format is functional, cell-based. The note with it: light or radiation study. An outline of the steps:
as §3

Data set [10] has as its system NIH3T3. In words: Cytotoxicity against mouse NIH/3T3 cells expressing TrkC assessed as cell viability incubated for 2 hrs followed by 7.3 J/cm'2 halogen light irradiation measured after 24 hrs by MTT assay in presence of 3.5 nM of NT3. The format is functional, cell-based. In a few lines: as §4
The subject of the next data set is Mus musculus. Briefly: Toxicity in mouse under dark condition at 100 mg/kg after 12 days. The format is organism-based. Conditions: in vivo, 288 h. Further details: dose 100 mg/kg.
Data set [11] relates to NIH3T3. In words: Cellular uptake in wild type mouse NIH/3T3 cells at 0.5 uM after 2 hrs by confocal microscopy. It is filed as ADME, cell-based. The note with it: nih3t3, 2 h. An outline of the steps:
as §2

Activity calls are given as the source filed them. No cut-off for these calls is given here.

For the molecule `CC[C@H](C)[C@H](N)c1cn([C@@H](Cc2ccc(O)cc2)C(=O)N2CCN(c3nc(NCCOCCOCCOCc4cn(CCCC5=C6C(C)=C(I)C(C)=[N+]6[B-](F)(F)n6c(C)c(I)c(C)c65)nn4)nc(N4CCN(C(=O)[C@H](Cc5ccc(O)cc5)n5cc([C@@H](N)[C@@H](C)CC)nn5)CC4)n3)CC2)nn1`, the Drug uptake result in data set [1] is on record as “Active”; in [2], “Not Active”; in the data set with NIH3T3 [4], “Active”; in data set [5] it was “Not Active”; in the data set with NIH3T3 [11] it was “Not Active”. For the same molecule, the Activity result in the data set with NIH3T3 [3] is “Non-toxic”; in the data set with NIH3T3 [6] it was “Active”; with NIH3T3 [8], “Dose-dependent effect”; in the data set with Mus musculus, “Non-toxic”. Moreover, the result in the data set on NIH3T3 [7] and in the data set with NIH3T3 [10] was Active. In addition, the IC50 in the data set with NIH3T3 [8] was determined as 350 nM; in data set [9] it was 150 nM.

As to `CC[C@H](C)[C@@H](C(=O)N1CCN(c2nc(NCCOCCOCCOCc3cn(CCCC4=C5C(C)=C(I)C(C)=[N+]5[B-](F)(F)n5c(C)c(I)c(C)c54)nn3)nc(N3CCN(C(=O)[C@H]([C@@H](C)CC)n4cc([C@@H](N)Cc5ccc(O)cc5)nn4)CC3)n2)CC1)n1cc([C@@H](N)Cc2ccc(O)cc2)nn1`, the Drug uptake result with NIH3T3 [4] was “Not Active”. Moreover, the half-maximal inhibitory concentration (IC50) with NIH3T3 [8] was more than 2000 nM.
